This assay deals with recombinant human ezrin (Homo sapiens, UniProt P15311). The assay is described as follows: SPR. It is filed as binding. Particulars: read-out: KD (μM)^a, HBS-P pH 7.4, 2-10% DMSO, room temperature. A digest of the protocol:
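Untagged full-length recombinant human ezrin was expressed in E. coli M15 [pREP4] from a pQE16 vector. It was amine-coupled (~10,000 RU) in sodium acetate pH 4.5 to the second flow cell of a CM5 chip, with the first flow cell left empty for background subtraction. Running buffer was HBS-P (10 mM HEPES pH 7.4, 150 mM NaCl, 0.05% P20) with 2–10% DMSO. Seven concentrations (0.78–50 μM) were injected in triplicate over ezrin and control surfaces.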

Where two headings read alike, the source gives them in different places.

What is called Kd is the equilibrium constant for the complex coming apart.

recombinant human ezrin, sequence (P15311 whole entry): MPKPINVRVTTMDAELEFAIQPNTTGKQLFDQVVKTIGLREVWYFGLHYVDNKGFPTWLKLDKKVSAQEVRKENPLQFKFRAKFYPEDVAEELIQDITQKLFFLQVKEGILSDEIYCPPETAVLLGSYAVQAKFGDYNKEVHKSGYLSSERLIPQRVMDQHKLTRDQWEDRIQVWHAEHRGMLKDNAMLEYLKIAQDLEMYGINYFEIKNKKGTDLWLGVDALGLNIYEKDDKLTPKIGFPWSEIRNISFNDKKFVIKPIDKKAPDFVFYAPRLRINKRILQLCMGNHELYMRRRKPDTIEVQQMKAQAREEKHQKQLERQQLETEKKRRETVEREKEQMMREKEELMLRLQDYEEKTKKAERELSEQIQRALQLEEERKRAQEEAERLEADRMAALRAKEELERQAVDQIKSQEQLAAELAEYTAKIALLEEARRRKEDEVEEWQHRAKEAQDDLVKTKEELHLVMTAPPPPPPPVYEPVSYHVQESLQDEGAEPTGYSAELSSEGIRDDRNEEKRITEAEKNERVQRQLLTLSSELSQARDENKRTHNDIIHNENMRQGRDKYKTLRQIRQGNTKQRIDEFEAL

On to `CN1CCN(c2ccc(Nc3c4ccccc4nc4ccccc34)cc2)CC1` [MMV006172], for which the dissociation constant Kd (n=3) turned out to be 6.1 ± 2.8 µM.

Take `CC1CCN(Cc2ccc(NC(=O)c3cc4ccc5cccnc5c4[nH]3)cc2)CC1` [MMV020549]: for the setting “n=3”, the Kd turned out to be 10.7 ± 0.4 µM.

For `CCOC(=O)c1cn(CC)c2cc(N(C)CCc3ccc(OC)c(OC)c3)c(F)cc2c1=O` [MMV665977], where the note is “n=5”, the Kd was found to be 3.1 ± 1.6 µM.

Regarding `COc1ccc(CCN2CCC(CN(C)Cc3cnn(-c4ccccc4)c3)CC2)cc1` [MMV666069], where the note is “n=5”, the Kd turned out to be 2.1 ± 1 µM.

Turning to `CCn1c(SCC(=O)Nc2cc(C(F)(F)F)ccc2Cl)nc2ccccc2c1=O` [MMV666103], the dissociation constant Kd (n=4) is 2.6 ± 1 µM.

On to `CN(N=O)C1=C(NC2CCCCC2)C(=O)c2ccccc2C1=O` [MMV667492], for which the Kd (n=2) was found to be 29.4 ± 4.4 µM.
